{
  "source": "ChEMBL document CHEMBL1212693",
  "about": "“Dorsomorphin inhibits BMP signals required for embryogenesis and iron metabolism” (Nat Chem Biol, 2008)",
  "key": {"Hep 3B2": {"test_system": "Hep 3B2", "test": "Inhibition of BMPR1-mediated hepcidin mRNA expression in IL6-stimulated human Hep3B cells at 10 uM treated 30 mins before IL6 challenge measured after 6 hrs by qRT-PCR analysis", "assay_type": "cell-based", "outline": "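Hep3B cells were incubated in α-MEM with 1% FCS for 6 h, with human IL-6 (100 ng ml−1) or without, together with compound or vehicle. After Trizol RNA extraction, hepcidin and Id1 mRNA were quantified by qRT-PCR. Values were normalised to 18S rRNA or β-actin mRNA, and measurements were in triplicate.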"}, "Danio rerio [1]": {"test_system": "Danio rerio", "test": "Inhibition of iron-dextran conjugate-induced hepcidin mRNA expression in zebrafish at 23 ug/g, ip by qRT-PCR analysis", "assay_type": "functional, organism-based", "outline": "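Adult zebrafish under tricaine were injected intraperitoneally with 10 µl iron-dextran (100 mg ml−1) plus compound (23 µg g−1) or DMSO vehicle; controls received dextran. Livers were taken 3 h later and RNA was extracted with Trizol. Hepcidin mRNA was measured by qRT-PCR and normalised to liver fatty acid binding protein mRNA, with n = 4 per group.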"}, "Mus musculus [2]": {"organism": "Mus musculus", "test": "Inhibition of BMPR1-mediated MAPK p38 phosphorylation in BMP4-stimulated mouse PASMC treated 30 mins before BMP4 challenge measured after 30 mins by immunoblot analysis", "outline": "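Mouse PASMCs were held 24 h in 0.5% FCS RPMI, preincubated 30 min with a dose range of compound, then stimulated 30 min with BMP4. Phospho-SMAD1/5/8 and phospho-p38 were detected by immunoblot and quantitated by phosphorimager (RLU). IC50 was derived from a Hill plot of phospho-SMAD1/5/8 inhibition.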"}, "Mus musculus [3]": {"organism": "Mus musculus", "test": "Inhibition of BMPR1-mediated Smad-1 phosphorylation in BMP2-stimulated mouse PASMC at 4 uM treated 30 mins before BMP2 challenge measured after 30 mins by immunoblot analysis", "outline": "(§1)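 PASMCs (wild-type or BMPR-II–deficient) were kept 24 h in RPMI with 0.5% FCS, preincubated 30 min with compound or vehicle, then stimulated 30 min with recombinant BMP (10 ng ml−1). Extracts in SDS-lysis buffer were immunoblotted for phospho-SMAD1/5/8, with total SMAD1 and α-tubulin as loading controls. Bands were quantitated by phosphorimager.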"}, "Mus musculus [4]": {"organism": "Mus musculus", "test": "Inhibition of BMPR1-mediated Smad-1 phosphorylation in BMP6-stimulated mouse PASMC at 4 uM treated 30 mins before BMP6 challenge measured after 30 mins by immunoblot analysis", "outline": "as §1"}, "Mus musculus [5]": {"organism": "Mus musculus", "test": "Inhibition of BMPR1-mediated Smad-1 phosphorylation in BMP2-stimulated mouse BMPR2 deficient PASMC at 4 uM treated 30 mins before BMP2 challenge measured after 30 mins by immunoblot analysis", "outline": "as §1"}, "Mus musculus [6]": {"organism": "Mus musculus", "test": "Inhibition of BMPR1-mediated Smad-8 phosphorylation in BMP2-stimulated mouse BMPR2 deficient PASMC at 4 uM treated 30 mins before BMP2 measured after 30 mins by immunoblot analysis"}, "Mus musculus [7]": {"organism": "Mus musculus", "test": "Inhibition of BMPR1-mediated Smad-1 phosphorylation in BMP4-stimulated mouse BMPR2 deficient PASMC at 4 uM treated 30 mins before BMP4 challenge measured after 30 mins by immunoblot analysis", "outline": "as §1"}, "Mus musculus [8]": {"organism": "Mus musculus", "test": "Inhibition of BMPR1-mediated Smad-8 phosphorylation in BMP7-stimulated mouse BMPR2 deficient PASMC at 4 uM treated 30 mins before BMP7measured after 30 mins by immunoblot analysis"}, "Mus musculus [9]": {"organism": "Mus musculus", "test": "Inhibition of ALK2-mediated Smad-8 phosphorylation in BMPR2 deficient mouse PASMC at 10 uM by immunoblot analysis", "outline": "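BMPR-II–deficient mouse PASMCs (RPMI, 10% FBS) transiently transfected with constitutively active ALK2, ALK3 or ALK6 cDNA, or plasmid-only control. Incubated with or without compound (10 µM). Extracts lysed in SDS buffer, run on SDS-PAGE and immunoblotted for phospho-SMAD1/5/8; quantitated by phosphorimager.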"}, "Mus musculus [10]": {"organism": "Mus musculus", "test": "Inhibition of ALK3-mediated Id1 promoter activity in BMPR2 deficient mouse PASMC at 10 uM by immunoblot analysis", "outline": "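BMPR-II–deficient mouse PASMCs at 50% confluence co-transfected with Id1 promoter firefly luciferase (BRE-Luc, 0.3 µg), caALK2, caALK3 or caALK6 (0.6 µg), and pRL-TK Renilla (0.2 µg). Compound (4–10 µM) or vehicle added 1 h after transfection. Activity read as firefly/Renilla ratio by dual luciferase assay; n = 3, mean ± s.d.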"}, "C2C12 [11]": {"test_system": "C2C12", "test": "Inhibition of BMPR1-mediated osteoblast differentiation in BMP4-stimulated mouse C2C12 cells assessed as decrease in alkaline phosphatase level at 4 uM by spectrophotometry", "assay_type": "cell-based", "outline": "(§2)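 C2C12 cells were seeded at 2,000 per well in DMEM with 2% FBS and treated in quadruplicate with BMP4 or BMP6 plus compound or vehicle. After 5 d, cells were lysed in TBS with 1% Triton X-100. Lysates were incubated 1 h with p-nitrophenylphosphate and alkaline phosphatase was read as absorbance at 405 nm. Cell count was measured by CyQuant in parallel wells.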"}, "C2C12 [12]": {"test_system": "C2C12", "test": "Inhibition of BMPR1-mediated osteoblast differentiation in BMP6-stimulated mouse C2C12 cells assessed as decrease in alkaline phosphatase level at 4 uM by spectrophotometry", "assay_type": "cell-based", "outline": "as §2"}, "HepG2": {"test_system": "HepG2", "test": "Inhibition of BMPR1-mediated hepcidin mRNA expression in BMP2-stimulated human HepG2 cells at 10 uM treated 30 mins before BMP2 challenge measured after 16 hrs by qRT-PCR analysis", "assay_type": "cell-based"}, "Danio rerio [13]": {"organism": "Danio rerio", "test": "Inhibition of BMPR1 in zebrafish assessed as penetrance of normal embryonic axis dorsalization at 10 uM treated at 2 to 6 hrs post-fertilization measured at 48 hrs", "parameters": "scale not given: the % may be the effect or the level left"}, "Danio rerio [14]": {"organism": "Danio rerio", "test": "Inhibition of BMPR1 in zebrafish assessed as penetrance of moderate embryonic axis dorsalization at 10 uM treated at 2 to 6 hrs post-fertilization measured at 48 hrs", "parameters": "scale not given: the % may be the effect or the level left", "outline": "(§3)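 Compound added at the stated times and concentrations. Gross morphology scored visually at up to 48 h.p.f. for dorsalization of the embryonic axis.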"}, "Danio rerio [15]": {"organism": "Danio rerio", "test": "Inhibition of BMPR1 in zebrafish assessed as severity of embryonic axis dorsalization at 10 uM treated at 2 to 6 hrs post-fertilization measured at 48 hrs", "parameters": "scale not given: the % may be the effect or the level left"}, "Danio rerio [16]": {"organism": "Danio rerio", "test": "Inhibition of BMPR1 in zebrafish assessed as penetrance of mild embryonic axis dorsalization at 10 uM treated at 2 to 8 hrs post-fertilization measured at 48 hrs", "parameters": "scale not given: the % may be the effect or the level left", "outline": "as §3"}, "Danio rerio [17]": {"organism": "Danio rerio", "test": "Inhibition of BMPR1 in zebrafish assessed as penetrance of mild embryonic axis dorsalization at 7.5 uM treated at 3 hrs post-fertilization measured at 48 hrs", "parameters": "scale not given: the % may be the effect or the level left", "outline": "as §3"}, "Danio rerio [18]": {"organism": "Danio rerio", "test": "Inhibition of BMPR1 in zebrafish assessed as penetrance of mild embryonic axis dorsalization at 10 uM treated at 3 hrs post-fertilization measured at 48 hrs", "parameters": "scale not given: the % may be the effect or the level left", "outline": "as §3"}, "Danio rerio [19]": {"organism": "Danio rerio", "test": "Inhibition of BMPR1 in zebrafish assessed as decrease in eve1 expression at 10 uM treated at 18-somite stage measured at 48 hrs"}, "Danio rerio [20]": {"organism": "Danio rerio", "test": "Inhibition of BMPR1 in zebrafish assessed as penetrance of moderate embryonic axis dorsalization at 10 uM treated continuously from 8 hrs post-fertilization measured at 48 hrs", "parameters": "scale not given: the % may be the effect or the level left"}, "Danio rerio [21]": {"organism": "Danio rerio", "test": "Inhibition of BMPR1 in zebrafish assessed as penetrance of mild embryonic axis dorsalization at 10 uM treated continuously from 10 hrs post-fertilization measured at 48 hrs", "parameters": "scale not given: the % may be the effect or the level left", "outline": "as §3"}},
  "note": "Active and inactive are the calls of the source. The rule behind the calls is not given here.",
  "data": [
    {"smiles": "c1cc(-c2cnn3cc(-c4ccc(OCCN5CCCCC5)cc4)cnc23)ccn1", "note": "[DORSOMORPHIN]", "values": [
      {"measurement": "inhibition", "setting": "Hep 3B2", "result": "Active"},
      {"measurement": "inhibition", "setting": "Danio rerio [1]", "result": "Active"},
      {"measurement": "inhibition", "setting": "Mus musculus [2]", "result": "inactive"},
      {"measurement": "inhibition", "setting": "Mus musculus [3]", "result": "Active"},
      {"measurement": "inhibition", "setting": "Mus musculus [4]", "result": "Active"},
      {"measurement": "inhibition", "setting": "Mus musculus [5]", "result": "Active"},
      {"measurement": "inhibition", "setting": "Mus musculus [6]", "result": "Active"},
      {"measurement": "inhibition", "setting": "Mus musculus [7]", "result": "Active"},
      {"measurement": "inhibition", "setting": "Mus musculus [8]", "result": "Active"},
      {"measurement": "inhibition", "setting": "Mus musculus [9]", "result": "Active"},
      {"measurement": "inhibition", "setting": "Mus musculus [10]", "result": "Dose-dependent effect"},
      {"measurement": "inhibition", "setting": "C2C12 [11]", "result": "Active"},
      {"measurement": "inhibition", "setting": "C2C12 [12]", "result": "Active"},
      {"measurement": "inhibition", "setting": "HepG2", "result": "Active"},
      {"measurement": "Activity", "setting": "Danio rerio [13]", "result": 0, "unit": "%"},
      {"measurement": "Activity", "setting": "Danio rerio [14]", "result": 44, "unit": "%"},
      {"measurement": "Activity", "setting": "Danio rerio [15]", "result": 39, "unit": "%"},
      {"measurement": "Activity", "setting": "Danio rerio [16]", "result": 0, "unit": "%"},
      {"measurement": "Activity", "setting": "Danio rerio [17]", "result": 58, "unit": "%"},
      {"measurement": "Activity", "setting": "Danio rerio [18]", "result": 3, "unit": "%"},
      {"measurement": "inhibition", "setting": "Danio rerio [19]", "result": "Active"},
      {"measurement": "Activity", "setting": "Danio rerio [20]", "result": 0, "unit": "%"},
      {"measurement": "Activity", "setting": "Danio rerio [21]", "result": 0, "unit": "%"}
    ]}
  ]
}
